From ChEMBL document CHEMBL3091377, “Small molecule fusion inhibitors: design, synthesis and biological evaluation of (Z)-3-(5-(3-benzyl-4-oxo-2-thioxothiazolidinylidene)methyl)-N-(3-carboxy-4-hydroxy)phenyl-2,5-dimethylpyrroles and related derivatives targeting HIV-1 gp41” (Bioorg Med Chem, 2013)
The source made the active and inactive calls. The rule behind the calls is not given here.

Tests used:
[1] = Cytotoxicity against human MT2 cells after 4 days by XTT assay; type: cell-based
Procedure, shortened: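 XTT assay on MT-2 cells (5 × 10^5/mL mixed with equal volume of compound at graded concentrations). Incubated 4 days, then XTT (1 mg/mL) containing 0.02 µM phenazine methosulphate added. A450 read after 4 h; CC50 calculated as concentration giving 50% cytotoxicity.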

[2] = (§1) Inhibition of HIV-1 gp41-mediated 6-helix bundle formation after 30 mins by sandwich ELISA; set-up: species or system Human immunodeficiency virus 1
Procedure, shortened: (§2)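 Peptide N36 (2 µM) preincubated with compound at graded concentrations, 37 °C, 30 min. C34 (2 µM) then added and incubated a further 30 min at 37 °C. Mixture captured on wells coated with rabbit IgG against gp41 six-helix bundle (10 µg/mL); A450 read. Percent inhibition versus no-compound control; IC50 calculated; triplicate.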

[3] = Selectivity index, ratio of CC50 for human MT2 cells to EC50 for HIV1 3B; type: toxicity, cell-based; details: read-out: Ratio CC50/EC50
Procedure, shortened: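 Selectivity index calculated as CC50 (XTT, MT-2 cells, 4 days) divided by EC50 (p24 inhibition in HIV-1 IIIB-infected MT-2 cells).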

[4] = test system: Human immunodeficiency virus 1; experiment: Antiviral activity against HIV1 3B infected in human MT2 cells assessed as inhibition of p24 antigen production after 4 days by ELISA; type: functional, organism-based; details: Human immunodeficiency virus 1, 3B, MT2, 96 h
Procedure, shortened: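 MT-2 cells (1 × 10^4) infected with HIV-1 IIIB at 100 TCID50 in RPMI 1640 with 10% serum (printed "PBS"), compound at graded concentrations overnight. Supernatant then replaced with compound-free medium. Day 4: supernatant lysed in equal volume 5% Triton X-100, p24 quantified by sandwich ELISA against recombinant p24 standard curve. Triplicate; EC50 from percent inhibition.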

[5] = test system: Human immunodeficiency virus 1; experiment: as §1; procedure, shortened: as §2
[6] = test system: Human immunodeficiency virus 1; experiment: Antiviral activity against enfuvirtide-resistant HIV-1 NL4-3 harboring gp41 (36G)N42T/N43K mutation infected in human MT2 cells assessed as inhibition of p24 antigen production after 4 days by ELISA; type: functional, organism-based
Procedure, shortened: (§3)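 1 × 10^4 MT-2 cells infected with virus (100 TCID50) in RPMI 1640 with 10% serum, with or without compound at graded concentrations, overnight. Supernatant then replaced with compound-free medium. Day 4 supernatant lysed with 5% Triton X-100. p24 quantified by HIVIG-capture sandwich ELISA with recombinant p24 standard curve, A450. IC50 by CalcuSyn, triplicate, mean ± SD.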

[7] = test system: Human immunodeficiency virus 1; experiment: Antiviral activity against enfuvirtide-resistant HIV-1 NL4-3 harboring gp41 (36G)V38A mutation infected in human MT2 cells assessed as inhibition of p24 antigen production after 4 days by ELISA; type: functional, organism-based; procedure, shortened: as §3
[8] = test system: Human immunodeficiency virus 1; experiment: Antiviral activity against enfuvirtide-resistant HIV-1 NL4-3 harboring gp41 (36G)V38E/N42S mutation infected in human MT2 cells assessed as inhibition of p24 antigen production after 4 days by ELISA; type: functional, organism-based; procedure, shortened: as §3
[9] = test system: Human immunodeficiency virus 1; experiment: Antiviral activity against enfuvirtide-resistant HIV-1 NL4-3 harboring gp41 (36G)V38A/N42D mutation infected in human MT2 cells assessed as inhibition of p24 antigen production after 4 days by ELISA; type: functional, organism-based; procedure, shortened: as §3
[10] = test system: Human immunodeficiency virus 1; experiment: Antiviral activity against enfuvirtide-sensitive HIV-1 NL4-3 harboring gp41 (36G)N42S mutation infected in human MT2 cells assessed as inhibition of p24 antigen production after 4 days by ELISA; type: functional, organism-based; procedure, shortened: as §3
[11] = test system: Human immunodeficiency virus 1; experiment: Antiviral activity against enfuvirtide-resistant HIV-1 NL4-3 harboring gp41 (36G)V38A/N42T mutation infected in human MT2 cells assessed as inhibition of p24 antigen production after 4 days by ELISA; type: functional, organism-based; procedure, shortened: as §3
[12] = test system: Human immunodeficiency virus 1; experiment: Ratio of IC50 for enfuvirtide-resistant HIV-1 NL4-3 harboring gp41 (36G)V38A/N42T mutation to IC50 for enfuvirtide-sensitive HIV-1 NL4-3 harboring gp41 (36G)N42S mutation; type: functional
Procedure, shortened: (§4)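 MT-2 cells (1 × 10^4) were infected overnight in RPMI 1640 with 100 TCID50 of the NL4-3 (36G) N42S or mutant strain, with graded compound. Medium was then replaced without compound. On day 4, supernatant was lysed in 5% Triton X-100 and p24 measured by HIVIG-capture ELISA (A450, recombinant p24 standard). IC50 was taken from triplicates, and the ratio was mutant IC50 over N42S IC50.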

[13] = test system: Human immunodeficiency virus 1; experiment: Ratio of IC50 for enfuvirtide-resistant HIV-1 NL4-3 harboring gp41 (36G)V38A mutation to IC50 for enfuvirtide-sensitive HIV-1 NL4-3 harboring gp41 (36G)N42S mutation; type: functional; procedure, shortened: as §4
[14] = test system: Human immunodeficiency virus 1; experiment: Ratio of IC50 for enfuvirtide-resistant HIV-1 NL4-3 harboring gp41 (36G)N42T/N43K mutation to IC50 for enfuvirtide-sensitive HIV-1 NL4-3 harboring gp41 (36G)N42S mutation; type: functional; procedure, shortened: as §4
[15] = test system: Human immunodeficiency virus 1; experiment: Ratio of IC50 for enfuvirtide-resistant HIV-1 NL4-3 harboring gp41 (36G)V38A/N42D mutation to IC50 for enfuvirtide-sensitive HIV-1 NL4-3 harboring gp41 (36G)N42S mutation; type: functional; procedure, shortened: as §4
[16] = test system: Human immunodeficiency virus 1; experiment: Ratio of IC50 for enfuvirtide-resistant HIV-1 NL4-3 harboring gp41 (36G)V38E/N42S mutation to IC50 for enfuvirtide-sensitive HIV-1 NL4-3 harboring gp41 (36G)N42S mutation; type: functional; procedure, shortened: as §4

IC50 [2] | EC50 [4] | Compound | CC50 at 96 h [1] | selectivity ratio [3] | further results
20.8 µM | 12.1 µM | Cc1cc(/C=C2\SC(=S)N(Cc3cccc(C(=O)O)c3)C2=O)c(C)n1-c1ccc(O)c(C(=O)O)c1 | > 100 µM | > 8.3 | 
9.2 µM | 3.9 µM | Cc1cc(/C=C2\SC(=S)N(Cc3cccc(C(F)(F)F)c3)C2=O)c(C)n1-c1ccc(O)c(C(=O)O)c1 | 26.3 µM | 6.7 | 
2.1 µM | 23.5 µM | COc1cccc(CN2C(=O)/C(=C/c3cc(C)n(-c4ccc(O)c(C(=O)O)c4)c3C)SC2=S)c1 | 102 µM | 4.4 | 
68 µM | 7.1 µM | Cc1cc(/C=C2\SC(=S)N(Cc3ccc(C(=O)O)cc3)C2=O)c(C)n1-c1ccc(O)c(C(=O)O)c1 | 105 µM | 14.7 | 
 | 35.6 µM | Cc1cc(/C=C2\SC(=S)N(c3ccccc3)C2=O)c(C)n1-c1ccc(O)c(C(=O)O)c1 | > 100 µM | > 2.8 | inhibition [5]: inactive
0.9 µM | 19.8 µM | COc1ccc(CN2C(=O)/C(=C/c3cc(C)n(-c4ccc(O)c(C(=O)O)c4)c3C)SC2=S)cc1 | 75.3 µM | 3.8 | 
7.8 µM | 32.4 µM | Cc1cc(/C=C2\SC(=S)N(Cc3cccc(Br)c3)C2=O)c(C)n1-c1ccc(O)c(C(=O)O)c1 | 48.2 µM | 1.5 | 
37.4 µM | 0.7 µM | Cc1ccc(C)n1-c1ccc(O)c(C(=O)O)c1 |  | 191 | 
45.7 µM | 15.3 µM | Cc1cc(/C=C2\SC(=S)N(Cc3ccccc3)C2=O)c(C)n1-c1cccc(C(=O)O)c1 | 83.4 µM | 5.5 | 
10.3 µM | 42.7 µM | Cc1cc(/C=C2\SC(=S)N(Cc3ccc(Br)cc3)C2=O)c(C)n1-c1ccc(O)c(C(=O)O)c1 | 94.4 µM | 2.2 | 
 | 41.1 µM | Cc1cc(/C=C2\SC(=S)N(Cc3ccccc3Br)C2=O)c(C)n1-c1ccc(O)c(C(=O)O)c1 | 25.7 µM | 0.6 | 
22.6 µM | 29.1 µM | Cc1cc(/C=C2\SC(=S)N(Cc3ccccc3C(F)(F)F)C2=O)c(C)n1-c1ccc(O)c(C(=O)O)c1 | 28.8 µM | 1 | 
34.3 µM | 19.1 µM | Cc1cc(/C=C2\SC(=S)N(Cc3ccccc3)C2=O)c(C)n1-c1ccc(Cl)c(C(=O)O)c1 | 68.3 µM | 3.6 | 
12.5 µM | 6.2 µM | Cc1cc(/C=C2\SC(=S)N(CCc3ccccc3)C2=O)c(C)n1-c1ccc(O)c(C(=O)O)c1 | 26 µM | 4.2 | 
 |  | enfuvirtide |  |  | IC50 [6]: > 2 µM; IC50 [7]: > 2 µM; Ratio IC50 [12]: >20; Ratio IC50 [13]: >20; Ratio IC50 [14]: >20; Ratio IC50 [15]: >20; IC50 [8]: > 2 µM; Ratio IC50 [16]: >20; IC50 [9]: 1.54 µM; IC50 [10]: 0.077 µM; IC50 [11]: 1.66 µM
11.9 µM | 3.2 µM | Cc1cc(/C=C2\SC(=S)N(Cc3ccccc3)C2=O)c(C)n1-c1ccc(O)c(C(=O)O)c1 | 159 µM | 50.2 | 
18.8 µM | 17.2 µM | Cc1cc(/C=C2\SC(=S)N(Cc3ccc(C(F)(F)F)cc3)C2=O)c(C)n1-c1ccc(O)c(C(=O)O)c1 | 45.9 µM | 2.7 | 

Compound | IC50 [2] | EC50 [4] | CC50 at 96 h [1] | selectivity ratio [3] | further results
Cc1cc(/C=C2\SC(=S)N(Cc3ccc(C(C)(C)C)cc3)C2=O)c(C)n1-c1ccc(O)c(C(=O)O)c1 | 2.6 µM | 0.9 µM | 55.2 µM | 61.3 | IC50 [6]: 1.96 µM; IC50 [7]: 4.25 µM; IC50 [8]: 2.67 µM; IC50 [9]: 2.02 µM; IC50 [10]: 0.473 µM; IC50 [11]: 1.78 µM
COC(=O)c1ccc(CN2C(=O)/C(=C/c3cc(C)n(-c4ccc(O)c(C(=O)O)c4)c3C)SC2=S)cc1 | 1.8 µM | 1.5 µM | 36.9 µM | 24.6 | IC50 [6]: 2.3 µM; IC50 [7]: 4.85 µM; IC50 [8]: 2.75 µM; IC50 [9]: 2.2 µM; IC50 [10]: 2.01 µM; IC50 [11]: 1.67 µM
COC(=O)c1cccc(CN2C(=O)/C(=C/c3cc(C)n(-c4ccc(O)c(C(=O)O)c4)c3C)SC2=S)c1 | 1.8 µM | 0.3 µM | 38.5 µM | 128 | IC50 [6]: 2.02 µM; IC50 [7]: 1.74 µM; IC50 [8]: 3.37 µM; IC50 [9]: 0.725 µM; IC50 [10]: 2.22 µM; IC50 [11]: 2.82 µM
